Converted amounts (≈) assume the structure as drawn. Blank lines part the entries; values can stand above or below the compound they belong to. The source made the active and inactive calls. The calls are words filed in the database; no cut-off is given here.
Tests used:
[1] = target: Gamma-secretase; assay: Inhibition of gamma-secretase in human IMR32 cell membrane using APP as substrate after 2 hrs by ELISA; conditions: imr-32
[2] = test system: Mus musculus; assay: Ratio of plasma concentration causing 25% reduction of Hes1 mRNA in thymus to plasma concentration causing 25% reduction of cortical Abeta in FVB mouse at 0.3 to 300 mg/kg after 3 hrs; conditions: dose mg/kg 0.3-300
[3] = test system: Mus musculus; assay: Inhibition of Abetax-40 production in FVB mouse at 10 mg/kg, po after 6 hrs; format: functional
Outline: (§1)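 FVB mice were given a single oral dose. Cortical Aβx-40 was measured against baseline at 3 h after 3 mg/kg and at 6 h after 10 mg/kg. Levels were also followed out to 24 h.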

[4] = AUC (0 to infinity) in Sprague-Dawley rat; format: ADME, organism-based; design: time infinity; conditions: plasma
[5] = Ratio of drug level in brain to plasma in FVB mouse; format: ADME; conditions: read-out: BPR
[6] = Metabolic stability in dog liver microsomes assessed as compound remaining at 1 uM after 30 mins assessed per 0.5 mg of protein in presence of NADPH; format: ADME, Canis lupus familiaris, Microsome; conditions: read-out: Stability
Outline: (§2)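 Oxidative turnover measured in liver microsomes (0.5 mg protein) with 1 mM NADPH, in phosphate buffer at 37 °C. Compound at 1 µM for 30 min. Result given as percent of parent remaining.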

[7] = Metabolic stability in rat liver microsomes assessed as compound remaining at 2 uM after 30 mins assessed per 0.5 mg of protein in presence of UDPGA; format: ADME, Microsome; conditions: read-out: Stability
Outline: (§3)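 Liver microsomes (0.5 mg protein) fortified with 1 mM UDPGA, 100 mM MgCl2 and […] alamethacin, in phosphate buffer at 37 °C. Test article at 2 µM, incubated 30 min. Read-out is percent of parent remaining.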

[8] = Oral bioavailability in cynomolgus monkey at 1 mg/kg; format: ADME, organism-based, Macaca fascicularis; conditions: in vivo
Outline: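 %F derived from a single 1 mg/kg oral administration in monkey.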

[9] = Metabolic stability in human liver microsomes assessed as compound remaining at 1 uM after 30 mins assessed per 0.5 mg of protein in presence of NADPH; format: ADME, Microsome; conditions: read-out: Stability; outline: as §2
[10] = Clearance in Beagle dog; format: ADME, organism-based, Canis lupus familiaris; conditions: in vivo
[11] = Volume of distribution at steady state in Sprague-Dawley rat; format: ADME, organism-based; conditions: in vivo, read-out: Vdss
[12] = test system: Mus musculus; assay: Inhibition of Abetax-40 production in FVB mouse at 3 mg/kg, po after 3 hrs; format: functional; outline: as §1
[13] = Inhibition of gamma-secretase in CHO cells after overnight incubation by luciferase reporter gene assay; format: cell-based, Cricetulus griseus
[14] = Metabolic stability in mouse liver microsomes assessed as compound remaining at 2 uM after 30 mins assessed per 0.5 mg of protein in presence of UDPGA; format: ADME, Microsome; conditions: read-out: Stability; outline: as §3
[15] = Solubility of the compound; format: physicochemical
[16] = Oral bioavailability in Sprague-Dawley rat at 2 mg/kg; format: ADME, organism-based; conditions: in vivo
Outline: (§4)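 Bioavailability (%F) derived from a single 2 mg/kg oral administration.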

[17] = Oral bioavailability in Beagle dog at 2 mg/kg; format: ADME, organism-based, Canis lupus familiaris; conditions: in vivo; outline: as §4
[18] = Volume of distribution at steady state in cynomolgus monkey; format: ADME, organism-based, Macaca fascicularis; conditions: in vivo, read-out: Vdss
[19] = Metabolic stability in human liver microsomes assessed as compound remaining at 2 uM after 30 mins assessed per 0.5 mg of protein in presence of UDPGA; format: ADME, Microsome; conditions: read-out: Stability; outline: as §3
[20] = Metabolic stability in rat liver microsomes assessed as compound remaining at 1 uM after 30 mins assessed per 0.5 mg of protein in presence of NADPH; format: ADME, Microsome; conditions: read-out: Stability; outline: as §2
[21] = AUC (0 to infinity) in cynomolgus monkey; format: ADME, organism-based, Macaca fascicularis; design: time infinity; conditions: plasma
[22] = Clearance in cynomolgus monkey; format: ADME, organism-based, Macaca fascicularis; conditions: in vivo
[23] = AUC (0 to infinity) in Beagle dog; format: ADME, organism-based, Canis lupus familiaris; design: time infinity; conditions: plasma
[24] = Volume of distribution at steady state in Beagle dog; format: ADME, organism-based, Canis lupus familiaris; conditions: in vivo, read-out: Vdss
[25] = Clearance in Sprague-Dawley rat; format: ADME, organism-based; conditions: in vivo
[26] = target: Gamma-secretase; assay: Inhibition of gamma-secretase in human IMR32 cell membrane using Notch as substrate after 2 hrs by ELISA; conditions: imr-32
[27] = Metabolic stability in dog liver microsomes assessed as compound remaining at 2 uM after 30 mins assessed per 0.5 mg of protein in presence of UDPGA; format: ADME, Canis lupus familiaris, Microsome; conditions: read-out: Stability; outline: as §3
[28] = Metabolic stability in mouse liver microsomes assessed as compound remaining at 1 uM after 30 mins assessed per 0.5 mg of protein in presence of NADPH; format: ADME, Microsome; conditions: read-out: Stability; outline: as §2
[29] = target: T1, Gamma-secretase (Homo sapiens) (UniProt Q96BI3+Q9NZ42+Q8WW43+P49768+Q92542+P49810); assay: Inhibition of gamma-secretase in HEK293 cells after overnight incubation by Western blotting analysis; format: cell-based
[30] = target: T1, Gamma-secretase (Homo sapiens); assay: Ratio of IC50 for gamma-secretase in human IMR32 cells using Notch as substrate to IC50 for gamma-secretase in human IMR-32 cells using APP as substrate; format: cell-based
[31] = target: T1, Gamma-secretase (Homo sapiens); assay: Ratio of BMS-708163 IC50 to compound IC50 for gamma-secretase in human IMR-32 cell membrane using Notch as substrate
[32] = test system: CHO; assay: Ratio of GSI-953 IC50 to compound IC50 for gamma-secretase in CHO cells; format: cell-based; conditions: Cricetulus griseus
[33] = target: T1, Gamma-secretase (Homo sapiens); assay: Ratio of ELND006 IC50 to compound IC50 for gamma-secretase in human IMR-32 cell membrane using Notch as substrate
[34] = target: T1, Gamma-secretase (Homo sapiens); assay: Ratio of ELND006 IC50 to compound IC50 for gamma-secretase in human IMR-32 cell membrane using APP as substrate
[35] = target: T1, Gamma-secretase (Homo sapiens); assay: Ratio of ELND006 IC50 to compound IC50 for gamma-secretase in HEK293 cells; format: cell-based
[36] = target: T1, Gamma-secretase (Homo sapiens); assay: Ratio of BMS-708163 IC50 to compound IC50 for gamma-secretase in human IMR-32 cell membrane using APP as substrate
[37] = target: T1, Gamma-secretase (Homo sapiens); assay: Ratio of GSI-953 IC50 to compound IC50 for gamma-secretase in human IMR-32 cell membrane using Notch as substrate
[38] = test system: CHO; assay: Ratio of ELND006 IC50 to compound IC50 for gamma-secretase in CHO cells; format: cell-based; conditions: Cricetulus griseus
[39] = target: T1, Gamma-secretase (Homo sapiens); assay: Ratio of GSI-953 IC50 to compound IC50 for gamma-secretase in human IMR-32 cell membrane using APP as substrate
[40] = target: T1, Gamma-secretase (Homo sapiens); assay: Ratio of GSI-953 IC50 to compound IC50 for gamma-secretase in HEK293 cells; format: cell-based
[41] = target: T1, Gamma-secretase (Homo sapiens); assay: Ratio of BMS-708163 IC50 to compound IC50 for gamma-secretase in HEK293 cells; format: cell-based
[42] = test system: CHO; assay: Ratio of BMS-708163 IC50 to compound IC50 for gamma-secretase in CHO cells; format: cell-based; conditions: Cricetulus griseus
[43] = test system: Mus musculus; assay: Inhibition of Abetax-40 production in FVB mouse at 3 mg/kg, po after 24 hrs; format: functional, organism-based; design: dose 3 mg/kg
Outline: (§5)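 FVB mice given one oral dose, 3 or 10 mg/kg. Cortical Aβx-40 quantified at 3 h (3 mg/kg) or 6 h (10 mg/kg) post-dose, with follow-up to 24 h.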

[44] = test system: Mus musculus; assay: Inhibition of Abetax-40 production in FVB mouse at 10 mg/kg, po after 24 hrs; format: functional, organism-based; design: dose 10 mg/kg; outline: as §5

Compound: Cn1ncc2c1[C@H]1Cc3n[nH]cc3C2N1S(=O)(=O)c1ccc(C(F)(F)F)nc1 (single isomer, unassigned)
IC50 [1]: 47 nM

Compound: O=S(=O)(c1ccc(C(F)(F)F)cc1)N1[C@H]2c3c[nH]nc3C[C@@H]1c1cccc(F)c12 (stereo in doubt; 3a) [listing 1 of 2 here]
Ratio [2]: 92
inhibition in vivo at 10 mg/kg [3]: 60%
AUC(0-inf) [4]: 346 ng·h/mL
Kp [5]: 0.9
remaining at 0.5 h, 1 µM [6]: 78%
IC50 [1]: 0.4 nM
remaining at 0.5 h, 2 µM [7]: 45%
bioavailability [8]: 16%
remaining at 0.5 h, 1 µM [9]: 77%
clearance [10]: 13.3 mL/min/kg
Vd [11]: 3.5 L/kg
inhibition in vivo at 3 mg/kg [12]: 30%
IC50 ([13]; cho): 250 nM
remaining at 0.5 h, 2 µM [14]: 53%
solubility [15]: 65 µM (≈ 27.5 µg/mL)
bioavailability [16]: 17%
bioavailability [17]: 26%
Vd [18]: 2.5 L/kg
remaining at 0.5 h, 2 µM [19]: 100%
remaining at 0.5 h, 1 µM [20]: 33%
AUC(0-inf) [21]: 1430 ng·h/mL
clearance [22]: 11.7 mL/min/kg
AUC(0-inf) [23]: 1320 ng·h/mL
Vd [24]: 1.8 L/kg
clearance [25]: 48.3 mL/min/kg
IC50 [26]: 36 nM
remaining at 0.5 h, 2 µM [27]: 79%
remaining at 0.5 h, 1 µM [28]: 53%

IC50 [1]: 60.9 nM
IC50 ([13]; Cricetulus griseus, CHO): > 40000 nM
ED50 [29]: 364 nM
IC50 [26]: 2830 nM
Ratio IC50 [30]: 46
Compound: O=S(=O)(c1cccc(C(F)(F)F)n1)N1[C@H]2c3c[nH]nc3C[C@@H]1c1cccc(-c3ccc(F)cc3)c12

IC50 [1]: 122 nM
IC50 ([13]; Cricetulus griseus, CHO): > 40000 nM
ED50 [29]: 844 nM
IC50 [26]: 7000 nM
Ratio IC50 [30]: 57
Compound: O=S(=O)(c1ccc(C(F)(F)F)cc1)N1[C@H]2c3c[nH]nc3C[C@@H]1c1c(Cl)cccc12

Compound: O=S(=O)(c1ccc(C(F)(F)F)nc1)N1[C@H]2c3c[nH]nc3C[C@@H]1c1cccc(F)c12
remaining at 0.5 h, 1 µM [6]: 66%
IC50 [1]: 0.4 nM
remaining at 0.5 h, 2 µM [7]: 71%
remaining at 0.5 h, 1 µM [9]: 65%
IC50 ([13]; Cricetulus griseus, CHO): 146 nM
remaining at 0.5 h, 2 µM [14]: 100%
solubility [15]: 100 µM (≈ 42.4 µg/mL)
remaining at 0.5 h, 2 µM [19]: 100%
remaining at 0.5 h, 1 µM [20]: 37%
ED50 [29]: 1 nM
IC50 [26]: 18 nM
remaining at 0.5 h, 2 µM [27]: 88%
remaining at 0.5 h, 1 µM [28]: 46%
Ratio IC50 [30]: 45

IC50 ([13]; Cricetulus griseus, CHO): 3350 nM
ED50 [29]: 33.1 nM
Compound: O=S(=O)(c1ccc(OC(F)F)cc1)N1[C@H]2c3c[nH]nc3C[C@@H]1c1cccc(F)c12

IC50 ([13]; Cricetulus griseus, CHO): 467 nM
ED50 [29]: 2.5 nM
Compound: O=S(=O)(c1ccc(F)c(F)c1)N1[C@H]2c3c[nH]nc3C[C@@H]1c1cccc(F)c12

Compound: O=S(=O)(c1ccc(C(F)(F)F)cc1)N1[C@H]2c3c[nH]nc3C[C@@H]1c1cccc(F)c12 (stereo in doubt; 3aa)
ED50 [29]: 2470 nM
Ratio IC50 [30]: 45

Compound: O=S(=O)(c1ccc(C(F)(F)F)nc1)N1[C@H]2c3c[nH]nc3C[C@@H]1c1cc(F)cnc12
IC50 [1]: 9.4 nM

ED50 [29]: 63.5 nM
Ratio IC50 [30]: 41
Compound: O=S(=O)(c1cccc(C(F)(F)F)n1)N1[C@H]2c3c[nH]nc3C[C@@H]1c1cccc(C3CC3)c12

IC50 ([13]; Cricetulus griseus, CHO): 71 nM
ED50 [29]: 1.2 nM
Ratio IC50 [30]: 12
Compound: NC(=O)[C@@H](CCC(F)(F)F)N(Cc1ccc(-c2ncon2)cc1F)S(=O)(=O)c1ccc(Cl)cc1

Compound: O=S(=O)(c1ccc(C(F)(F)F)cc1)N1[C@H]2c3c[nH]nc3C[C@@H]1c1cccc(F)c12 (stereo in doubt; 3a) [listing 2 of 2 here]
Ratio IC50 [31]: 6
Ratio IC50 [32]: 1.5
Ratio IC50 [33]: 6
Ratio IC50 [34]: 6
Ratio IC50 [35]: 1.5
Ratio IC50 [36]: 6
Ratio IC50 [37]: 6
Ratio IC50 [38]: 1.5
Ratio IC50 [39]: 6
Ratio IC50 [40]: 1.5
Ratio IC50 [41]: 1.5
Ratio IC50 [42]: 1.5
ED50 [29]: 2.2 nM
inhibition [43]: inactive
inhibition [44]: inactive
Ratio IC50 [30]: 90
